Test results as given in PubChem BioAssay.
Calls of active or inactive are those of the source.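 The calls were made as follows, unless noted: active = Her2 level under about 52% in both replicate screens, with viability over 70% of control (limit read from the data); inconclusive = Her2 under the limit in one screen only, or viability under 70%; inactive = Her2 level above the set limit.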

Tests used:
[1] = reducers of endogenous Her2 protein level, primary screen, SKBR3 breast tumor cells, AlphaScreen, ATP viability (AID 461); details: 18-24 h, measured here: SKBR3 viability, ATP luminescence, at 10 µM;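 as to Her2 level: lower value means less Her2 protein in the cells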;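 as to viability: percent of carrier control wells set as 100% viability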
[2] = target: Receptor tyrosine-protein kinase erbB-2 (Homo sapiens) (UniProt P04626); assay: as above; details: 18-24 h, at 10 µM, stronger effect = lower value
[3] = SK-BR-3 cell growth inhibitors, pilot screen, 24 h, human (AID 572;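 active = viability at or below 10% of carrier control in both of two separate runs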;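 also: compound exposure lasted between 18 and 24 h rather than exactly 24 h; 100% = carrier-treated control wells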); details: SK-BR-3 viability, CellTiter-Glo luminescence, at 10 µM, stronger effect = lower value
[4] = HUVEC growth inhibition – cell-based, human, primary screen (AID 575;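 active = viability at or below 30% in both replicate assays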;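 also: 100% = median of untreated cell wells with 0.1% DMSO on each plate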); details: HUVEC proliferation, CellTiter-Glo luminescence, 72 h; at 10 µM; stronger effect = lower value
In short: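 system = HUVEC primary cells | amount = 1250 cells/well | buffer or medium = supplemented EBM, 2% fetal bovine serum | dosing = single-point 10 µM, DMSO 0.1% final | times = 72 h compound incubation | detection = CTG luminescence | read-out = % viability relative to median vehicle-well signal on each plate | control set = vehicle and MePR control wells | format = collagen-coated 384-well format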

[5] = growth inhibitors of H69AR lung tumor, primary screen, human, duplicate replicates (AID 580;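 active = viability at or under a set limit in both replicates, limit being median viability minus 3 SD, cut at about 48% in these data, passing the limit was not always enough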;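 also: 100% = mean luminescence of untreated wells and 0% = no signal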); details: H69AR lung tumor cells viability, ATP luminescence, 72 h; at 10 µM; stronger effect = lower value
[6] = reversal of MRP1-mediated doxorubicin resistance, pilot screen, H69AR cells, doxorubicin co-treatment (AID 601;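 active = viability loss from added drug above about 55%, and viability with drug at most 40%, in both replicates, limit read from the data, passing the limit was not always enough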); details: CellTiter-Glo, 72 h, at 10 µM; for differential viability (reversal): stronger effect = higher value
[7] = 384-well plate pilot, post-Golgi transport modulator project, inhibition of yeast transport mutant growth (AID 636; in the data active = inhibition above about 31%); details: absorbance 615 nm, about 18 h, stronger effect = higher value
[8] = growth suppression of yeast trafficking mutant, preliminary HTS, modulators of trafficking downstream of Golgi apparatus project, 1536-format plate, OD 615 nm (AID 637; in the data active = inhibition above about 30%); details: yeast transport mutant growth, absorbance 615 nm, 18 h; stronger effect = higher value
[9] = H69AR cells + 2 uM doxorubicin, measured here: viability with 2 uM doxorubicin, stronger effect = lower value
[10] = H69AR cells, compound alone cytotoxicity

Sequence of Receptor tyrosine-protein kinase erbB-2 (Homo sapiens) (P04626 whole entry, looked up): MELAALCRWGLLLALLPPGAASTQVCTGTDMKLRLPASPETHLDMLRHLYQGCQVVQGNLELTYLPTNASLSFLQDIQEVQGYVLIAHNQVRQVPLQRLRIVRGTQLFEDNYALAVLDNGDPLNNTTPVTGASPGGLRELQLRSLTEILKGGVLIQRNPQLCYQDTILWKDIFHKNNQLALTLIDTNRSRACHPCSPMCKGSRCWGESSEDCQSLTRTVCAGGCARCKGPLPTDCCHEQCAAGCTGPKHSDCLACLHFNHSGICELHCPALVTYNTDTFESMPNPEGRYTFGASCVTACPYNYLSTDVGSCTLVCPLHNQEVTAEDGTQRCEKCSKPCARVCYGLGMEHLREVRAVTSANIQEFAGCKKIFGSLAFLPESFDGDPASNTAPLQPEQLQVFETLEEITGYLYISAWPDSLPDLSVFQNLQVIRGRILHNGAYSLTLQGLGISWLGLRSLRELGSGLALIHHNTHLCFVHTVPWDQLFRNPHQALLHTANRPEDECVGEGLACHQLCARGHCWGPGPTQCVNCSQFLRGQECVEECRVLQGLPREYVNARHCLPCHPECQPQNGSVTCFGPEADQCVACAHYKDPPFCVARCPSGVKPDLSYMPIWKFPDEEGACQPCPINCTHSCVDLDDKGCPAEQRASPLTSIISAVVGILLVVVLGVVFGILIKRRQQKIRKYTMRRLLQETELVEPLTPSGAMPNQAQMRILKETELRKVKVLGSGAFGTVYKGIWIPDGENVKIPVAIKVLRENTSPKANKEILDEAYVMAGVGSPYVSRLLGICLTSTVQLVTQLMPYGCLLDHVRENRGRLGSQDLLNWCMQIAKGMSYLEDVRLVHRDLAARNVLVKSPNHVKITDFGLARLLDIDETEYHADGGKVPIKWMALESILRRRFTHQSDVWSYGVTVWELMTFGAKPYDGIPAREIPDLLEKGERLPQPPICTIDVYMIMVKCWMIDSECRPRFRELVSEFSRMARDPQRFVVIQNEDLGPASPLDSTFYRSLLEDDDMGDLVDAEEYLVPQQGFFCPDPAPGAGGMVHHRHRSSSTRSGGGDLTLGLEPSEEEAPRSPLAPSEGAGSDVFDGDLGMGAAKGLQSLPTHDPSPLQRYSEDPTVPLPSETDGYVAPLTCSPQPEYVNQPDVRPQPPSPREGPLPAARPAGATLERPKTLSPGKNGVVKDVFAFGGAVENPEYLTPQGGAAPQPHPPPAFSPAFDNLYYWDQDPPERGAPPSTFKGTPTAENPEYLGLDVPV

| Structure (SMILES) | viability [1] | Her2 level [2] | viability [3] | viability [4] | viability [5] | differential viability (reversal) ([6]; H69AR cells + 2 uM doxorubicin) | viability [6, 9] | viability [6, 10] | inhibition [7] | inhibition [8] |
| --- | --- | --- | --- | --- | --- | --- | --- | --- | --- | --- |
| CCOC(=O)CN(C(=O)CSc1nnc(-c2ccncc2)n1CCCN(C)C)c1ccccc1 | 107% | 98.5% (inactive) | 107% (inactive) | 106% (inactive) | 87.6% (inactive) | 9.5% (inactive) | 78.1% | 87.6% | -5.19% (inactive) | 1.9% (inactive) |
| COc1ccc(C2=NOC(C(=O)NCc3ccc(F)cc3)C2)cc1OC (stereo not given) | 95.5% | 87.5% (inactive) | 95.5% (inactive) | 42% (inactive) | 29.3% (active) | -34.5% (inactive) | 63.9% | 29.3% | -1.32% (inactive) | 5.4% (inactive) |
| CC1(CC(=O)O)C(=O)N=C2C=CC=CN21 (stereo not given) | 93% | 87.5% (inactive) | 93% (inactive) | 97.9% (inactive) | 89.4% (inactive) | 5.18% (inactive) | 84.2% | 89.4% | -4.93% (inactive) | 0.16% (inactive) |
| CS(=O)(=O)NCc1ccc(C(=O)NCc2ccccc2)cc1 | 101% | 97% (inactive) | 101% (inactive) | 83.5% (inactive) | 113% (inactive) | 18.6% (inactive) | 94.4% | 113% | -4.47% (inactive) | 4% (inactive) |
| COc1ccccc1OCC(=O)Nc1cccc(-c2nc3ccccc3o2)c1 | 104% | 78.5% (inactive) | 104% (inactive) | 52.8% (inactive) | 65.1% (inactive) | -14.2% (inactive) | 79.3% | 65.1% | -0.13% (inactive) | 23% (inactive) |
| CCN1CCN(c2ncc(C(=O)N3CCN(c4ccccc4OC)CC3)c3ccccc23)CC1 | 81% | 87.5% (inactive) | 81% (inactive) | 98.8% (inactive) | 101% (inactive) | 14.7% (inactive) | 86.7% | 101% | -5.68% (inactive) | -1.8% (inactive) |
| N=c1c(C(=O)NCc2ccc3c(c2)OCO3)cc2c(=O)n3ccccc3nc2n1Cc1cccnc1 | 73.5% | 68% (inactive) | 73.5% (inactive) | 87% (inactive) | 78.8% (inactive) | -0.53% (inactive) | 79.3% | 78.8% | -2.47% (inactive) | -2.3% (inactive) |
| COc1cc2c(C)nc(C)c(C#N)c2cc1OC | 111% | 93.5% (inactive) | 111% (inactive) | 66.4% (inactive) | 86.6% (inactive) | 10.1% (inactive) | 76.5% | 86.6% | -6% (inactive) | -2.74% (inactive) |
| Cc1nc2sc(C(c3ccccc3)N3CCN(c4ccccc4F)CC3)c(O)n2n1 (stereo not given) | 91.5% | 93.5% (inactive) | 91.5% (inactive) | 97.6% (inactive) | 100% (inactive) | 2.07% (inactive) | 98.1% | 100% | 0% (inactive) | -7.7% (inactive) |
| COc1cc(-c2nc(-c3cccc(C(F)(F)F)c3)no2)cc(OC)c1OC | 102% | 99.5% (inactive) | 102% (inactive) | 94.4% (inactive) | 93.4% (inactive) | 10.7% (inactive) | 82.6% | 93.4% | -1.87% (inactive) | -2.58% (inactive) |
| Cc1cnnc2c1-c1nonc1CC2 | 94.5% | 102% (inactive) | 94.5% (inactive) | 87.4% (inactive) | 105% (inactive) | 15.2% (inactive) | 90.1% | 105% | -6.13% (inactive) | 2.74% (inactive) |
| O=C(NCc1cccnc1)c1ccc2c(c1)OCO2 | 74% | 102% (inactive) | 74% (inactive) | 105% (inactive) | 89.7% (inactive) | -16.9% (inactive) | 107% | 89.7% | -1.35% (inactive) | -9.18% (inactive) |
| O=C(c1ccc(Cl)cc1)N1CCCCC(Sc2nnc(-c3ccc4c(c3)OCO4)o2)C1=O (stereo not given) | 118% | 76% (inactive) | 118% (inactive) | 62% (inactive) | 88.5% (inactive) | -3.4% (inactive) | 91.9% | 88.5% | -6.49% (inactive) | 5.56% (inactive) |
| CCOC(=O)N1CCN(C(=O)CSc2nnc(Cc3ccccc3)o2)CC1 | 92.5% | 102% (inactive) | 92.5% (inactive) | 76% (inactive) | 103% (inactive) | 25.7% (inactive) | 77.2% | 103% | 0.27% (inactive) | 1.97% (inactive) |
| Cc1cc(C)c2nc(N)sc2c1 | 95.5% | 108% (inactive) | 95.5% (inactive) | 105% (inactive) | 103% (inactive) | 16.9% (inactive) | 85.8% | 103% | -6.62% (inactive) | -3.33% (inactive) |
| Cc1ccc(Br)cc1S(=O)(=O)N1CCN(c2ccccc2)CC1 | 93.5% | 116% (inactive) | 93.5% (inactive) | 76.2% (inactive) | 79.4% (inactive) | -5.03% (inactive) | 84.5% | 79.4% | 1.17% (inactive) | -8.5% (inactive) |
